According to ChEMBL document CHEMBL1141642, “Rate enhancement of the oxidative folding of lysozyme by the use of aromatic thiol containing redox buffers” (Bioorg Med Chem, 2008):

Legend:
Gallus gallus [1] = organism: Gallus gallus; assay: Effect on reduced chicken lysozyme folding activity assessed as maximal activity at 8 mM at pH 7; parameters: scale not given: the % may be the effect or the level left
Outline: (§1)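 Denatured reduced lysozyme diluted 100-fold to 7 µM into deoxygenated 0.1 M Bis–Tris propane pH 7.0, 1 mM EDTA, 0.5 M GdnHCl, 0.2 mM GSSG plus aromatic thiol, 25 °C. Timed aliquots assayed for lytic activity on M. lysodeikticus (decrease in 450 nm scattering over 2 min). Fit to y=A(1−e^−kt), A = maximal %activity; at least seven independent assays on separate days.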

Gallus gallus [2] = organism: Gallus gallus; assay: Effect on reduced chicken lysozyme folding activity assessed as maximal activity at 8 mM at pH 6; parameters: scale not given: the % may be the effect or the level left
Outline: (§2)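 Denatured reduced lysozyme (DTE-reduced in 6 M GdnHCl, desalted) diluted 100-fold to 7 µM (0.1 mg/mL) into deoxygenated 0.1 M Bis–Tris pH 6.0, 1 mM EDTA, 0.5 M GdnHCl, 0.2 mM GSSG plus aromatic thiol, 25 °C. Aliquots assayed over time by lysis of M. lysodeikticus (450 nm light scattering, 2 min slope). Curves fit to y=A(1−e^−kt), A = maximal %activity; at least four assays on separate days, standard deviation.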

[3] = Dissociation constant, pKa of the compound; type: physicochemical
Gallus gallus [4] = organism: Gallus gallus; assay: Effect on reduced chicken lysozyme folding activity assessed as maximal activity at 20 mM at pH 7; parameters: scale not given: the % may be the effect or the level left; outline: as §1
Gallus gallus [5] = organism: Gallus gallus; assay: Effect on reduced chicken lysozyme folding activity assessed as maximal activity at 20 mM at pH 6; parameters: scale not given: the % may be the effect or the level left; outline: as §2
Gallus gallus [6] = organism: Gallus gallus; assay: Effect on reduced chicken lysozyme folding activity assessed as maximal activity at 15 mM at pH 7; parameters: scale not given: the % may be the effect or the level left; outline: as §1
Gallus gallus [7] = organism: Gallus gallus; assay: Effect on reduced chicken lysozyme folding activity assessed as maximal activity at 15 mM at pH 6; parameters: scale not given: the % may be the effect or the level left; outline: as §2

| Activity (Gallus gallus [1]) [%] | Activity (Gallus gallus [2]) [%] | Activity (Gallus gallus [7]) [%] | SMILES | pKa [3] | Activity (Gallus gallus [4]) [%] | Activity (Gallus gallus [5]) [%] | Activity (Gallus gallus [6]) [%] |
| --- | --- | --- | --- | --- | --- | --- | --- |
| 45 | 16 |  | O=C(O)Cc1ccc(S)cc1 |  |  |  |  |
|  |  |  | C[N+](C)(C)Cc1ccc(S)cc1 | 5.5 | 72 | 85 |  |
|  |  | 50 | O=S(=O)(O)c1ccc(S)cc1 | 5.7 | 62 |  |  |
| 70 | 60 |  | O=C(O)c1ccc(S)cc1 | 5.95 |  |  |  |

| SMILES | Activity (Gallus gallus [1]) [%] | Activity (Gallus gallus [2]) [%] | Activity (Gallus gallus [7]) [%] | pKa [3] | Activity (Gallus gallus [4]) [%] | Activity (Gallus gallus [5]) [%] | Activity (Gallus gallus [6]) [%] |
| --- | --- | --- | --- | --- | --- | --- | --- |
| O=P(O)(O)Cc1ccc(S)cc1 |  | 67 |  | 6.6 |  |  | 67 |
